# High-throughput results (PubChem BioAssay)
# A1 apoptosis 2 = blocks A1, raising caspase activity | MEF A1-2A-BIM cells, caspase-Glo luminescence, 3 h; percent of clofoctol response, DMSO zero | caspase activation, % (no concentration beside the values) | 24,000 tested, under 10 active | AID 2465; in the data active means caspase activation above about 5.9%
#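 system = A1-2A-BIM-expressing MEF cells | quantity = 2500 MEF cells/well | dosing = 50 nL compound per well, pinned | schedule = overnight cell settling, then 3 h compound exposure, 37 °C | signal = luminescence from DEVD-luciferin Caspase-Glo reagent, 1:1 in 50 mM HEPES, 1 h RT | read-out = Caspase-3/7 activation, seen as rise in luminescence signal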
# T cruzi intra = blocks T. cruzi growth inside host cells; activity score (inhibition), % at 5.01 µM; hit rate 4.9% among 22,000; intracellular Trypanosoma cruzi in host cells, plate reader; in the data active means activity score above about 55%;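 further: parasites and compound incubated about four days before reading; 0% = median of neutral control wells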
# INS-1E ATP HTS = rescue of cytokine-induced death in INS-1E beta cells; AID 488910; protection from cytokine-induced ATP loss, % at 10 µM; hit rate 0.1% among 20,000; INS-1E cytokine-induced death, ATP luminescence, 48 h; normalised: neutral wells 0, positive control 100;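 active means mean replicate protection from cytokine-induced ATP loss at least 50% and at least 75% of replicates each reaching 50%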
#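 Assay system – rat INS-1E insulinoma cell line · Quantity – 8000 cells per well · Buffer or medium – RPMI without phenol red, 5% FBS · Schedule – 48 h co-treatment, 10 min post-lysis read · Technique – luminescent ATP assay (CellTiter-Glo)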
# Numbers without * were called inactive; ? = inconclusive; · = no result shown. Shown is part of a subset that was picked to be rich in hits.
SMILES,A1 apoptosis 2,T cruzi intra,INS-1E ATP HTS
C[C@H](CO)N1C[C@H](C)[C@H](CN(C)C(=O)Nc2ccc(C(F)(F)F)cc2)Oc2c(NC(=O)c3nc4ccccc4s3)cccc2C1=O,·,63*,-41
COc1ccc(S(=O)(=O)Nc2ccc3c(c2)CC(=O)N([C@H](C)CO)C[C@@H](C)[C@@H](CN(C)Cc2ccccc2)O3)cc1,0,63*,-6
C[C@H](CO)N1C[C@H](C)[C@@H](CN(C)Cc2ccc(Cl)c(Cl)c2)Oc2c(NC(=O)c3ccncc3)cccc2C1=O,1,78*,-14
C[C@H](CO)N1C[C@H](C)[C@@H](CN(C)Cc2ccc(Cl)c(Cl)c2)Oc2ccc(NC(=O)Nc3ccc(F)cc3)cc2CC1=O,0,·,·
O=C(N/N=C/C[P+](c1ccccc1)(c1ccccc1)c1ccccc1)c1ccccc1O,0,45,3
CC(C)(C)OC(=O)Nc1cccc(/C=N/NC(=O)CCCCC(=O)NO)c1,·,5,21
C[C@H](CO)N1C[C@H](C)[C@H](CN(C)S(=O)(=O)c2cccc(F)c2)Oc2ncc(C#Cc3cccc(F)c3)cc2C1=O,·,51,·
C[C@@H]1CN([C@H](C)CO)C(=O)c2cc(N(C)C)ccc2O[C@@H]1CN(C)Cc1ccc(C(=O)Nc2ccccc2N)cc1,·,71*,63*
O=C(NO)c1cccc(C(=O)N/N=C/c2cccc(O)c2O)c1,-6,1,-27
C[C@@H]1CN([C@@H](C)CO)C(=O)Cc2cc(NC(=O)CCC(F)(F)F)ccc2O[C@H]1CN(C)Cc1ccc(-c2ccccc2)cc1,2,·,·
C[C@@H]1CN([C@@H](C)CO)C(=O)c2cccc(NC(=O)c3ccncc3)c2O[C@@H]1CN(C)C(=O)Nc1ccc(F)cc1,1,-7,10
COC(=O)C(CC#Cc1ccc2c(c1)[C@]1(C(=O)N2)[C@H](C(N)=O)[C@H]2C(=O)O[C@H](c3ccccc3)[C@H](c3ccccc3)N2[C@@H]1c1ccc(O)cc1)C(=O)OC,0,·,·
C[C@H]1CN([C@@H](C)CO)C(=O)Cc2cc(NS(=O)(=O)c3ccc(F)cc3)ccc2O[C@@H]1CN(C)Cc1ccc(-c2ccccc2)cc1,0,71*,-19
C[C@@H]1CN([C@@H](C)CO)C(=O)c2cccc(NC(=O)c3ccncc3)c2O[C@H]1CN(C)C(=O)NC1CCCCC1,0,-26,17
COc1ccc(S(=O)(=O)NC2CCN(Cc3cccc(OCCO)c3)CC2)cc1,0,·,·
C[C@@H]1CN([C@@H](C)CO)C(=O)c2cccc(NC(=O)NC3CCCCC3)c2O[C@@H]1CN(C)Cc1ccc(Oc2ccccc2)cc1,·,64*,-53
COc1ccc(NC(=O)Nc2cccc3c2O[C@@H](CN(C)Cc2ccc(C(F)(F)F)cc2)[C@H](C)CN([C@H](C)CO)C3=O)cc1,·,5,-6
C[C@H](CO)N1C[C@H](C)[C@H](CN(C)Cc2ccncc2)Oc2ncc(-c3ccc(F)cc3)cc2C1=O,0,7,·
C[C@@H]1CCCCO[C@H](CN(C)C(=O)Nc2ccc(F)cc2)[C@@H](C)CN([C@H](C)CO)C(=O)c2cc(NC(=O)Nc3ccc(F)cc3)ccc2O1,0,59*,-3
C[C@@H]1CCCCO[C@@H](CN(C)C(=O)Nc2ccc(C(F)(F)F)cc2)[C@@H](C)CN([C@H](C)CO)C(=O)c2cc(NS(=O)(=O)c3cccs3)ccc2O1,0,57*,-13
CC(C)(C)OC(=O)Nc1cccc(/C=N/NC(=O)CCCCCCC(=O)Nc2ccccc2O)c1,0,27,-2
COc1ccc(CN(C)C[C@H]2Oc3ccc(NC(=O)Nc4ccc(C(F)(F)F)cc4)cc3CC(=O)N([C@@H](C)CO)C[C@@H]2C)cc1,0,12,-7
C[C@@H]1CN([C@H](C)CO)C(=O)Cc2cc(NC(=O)Nc3cccc4ccccc34)ccc2O[C@@H]1CN(C)Cc1ccc(-c2ccccc2)cc1,1,?,-2
C[C@@H]1CN([C@H](C)CO)C(=O)c2cccc(NC(=O)NC3CCCCC3)c2O[C@@H]1CN(C)Cc1ccc(-c2ccccc2)cc1,·,70*,-32
CC(=O)n1cc([C@H]2C=C(C(=O)N3CCN(C)CC3)O[C@@H](OCc3ccc(CO)cc3)C2)c2ccccc21,0,·,·
SMILES,A1 apoptosis 2,T cruzi intra,INS-1E ATP HTS
Cc1ccc(S(=O)(=O)Nc2ccc3c(c2)CC(=O)N([C@H](C)CO)C[C@H](C)[C@H](CN(C)Cc2ccc(Cl)c(Cl)c2)O3)cc1,0,21,-4
O=C(N/N=C/c1ccc(-c2cccc(Cl)c2)o1)c1ccccn1,-1,85*,13
C[C@H]1CN([C@@H](C)CO)C(=O)Cc2cc(NS(=O)(=O)c3ccc(Cl)cc3)ccc2O[C@@H]1CN(C)Cc1ccc(Cl)c(Cl)c1,·,35,4
O=C(CCCCCCC(=O)Nc1ccccc1O)N/N=C/c1ccc2c(c1)CCO2,0,-7,3
Cc1noc(C)c1S(=O)(=O)Nc1ccc2c(c1)CC(=O)N([C@@H](C)CO)C[C@@H](C)[C@@H](CN(C)Cc1ccc(C(=O)Nc3ccccc3N)cc1)O2,·,71*,-5
C[C@@H]1CN([C@H](C)CO)C(=O)c2cccc(NC(=O)Nc3ccc(C(F)(F)F)cc3)c2O[C@@H]1CN(C)Cc1ccc(Oc2ccccc2)cc1,·,79*,-54
O=C(CCCCCCC(=O)N/N=C/c1ccc(OCCO)cc1)NO,·,6,116*
C[C@H]1CN([C@@H](C)CO)C(=O)c2cccc(NC(=O)c3nc4ccccc4s3)c2O[C@H]1CN(C)C(=O)Nc1ccc(C(F)(F)F)cc1,0,79*,-73
COCCOC(=O)N1C(=O)[C@@]2(c3cc(C#CC4=CCCCC4)ccc31)[C@H](c1ccc(O)cc1)N1[C@H](c3ccccc3)[C@H](c3ccccc3)OC(=O)[C@H]1[C@@H]2C(=O)NC[C@H](O)c1ccccc1,0,·,·
O=C(N/N=C/c1cccc(Br)c1)c1ccccn1,-3,-6,-1
O=C(CCCCCCC(=O)Nc1ccccc1O)N/N=C/c1ccc([N+](=O)[O-])s1,-2,89*,-36
CC(C)(C)OC(=O)CC[C@]12N=C(c3ccc(OCCCO)cc3)O[C@H]1c1ccccc1CN(CCS(=O)(=O)c1ccccc1)C2=O,1,·,·
C[C@@H]1CN([C@@H](C)CO)C(=O)c2cccc(NC(=O)Nc3ccc(C(F)(F)F)cc3)c2O[C@@H]1CN(C)CC1CCCCC1,-1,78*,-64
COc1ccc([C@H]2C[C@H]3C(Br)=CC2C(=O)[C@]32CO2)cc1,0,·,·
C[C@H](CO)N1C[C@H](C)[C@H](CN(C)S(C)(=O)=O)Oc2ncc(C#Cc3ccc(F)cc3)cc2C1=O,·,10,·
C[C@H]1CN([C@@H](C)CO)C(=O)Cc2cc(NS(=O)(=O)c3ccccc3)ccc2O[C@H]1CN(C)Cc1ccc(-c2ccccc2)cc1,·,3,2
C[C@@H]1CN([C@H](C)CO)C(=O)Cc2cc(NC(=O)Nc3ccc(C(F)(F)F)cc3)ccc2O[C@H]1CN(C)C(=O)Nc1ccc(C(F)(F)F)cc1,0,-15,-30
C[C@H](CO)N1C[C@H](C)[C@H](CN(C)C(=O)Nc2ccc(F)cc2)Oc2ncc(C#Cc3ccc(C(F)(F)F)cc3)cc2C1=O,·,88*,·
O=C(NO)c1cccc(C(=O)N/N=C/c2ccc(F)c(Oc3ccccc3)c2)c1,·,-37,6
C[C@@H]1CCCCO[C@H](CN(C)C(=O)Nc2ccc(C(F)(F)F)cc2)[C@@H](C)CN([C@H](C)CO)C(=O)c2cc(NC(=O)Nc3ccc(F)cc3)ccc2O1,0,65*,-16
